Results from ChEMBL document CHEMBL1159346, “Antineoplastic agents. 488. Isolation and structure of yukonin from a yukon territory fungus” (2003).
Values after ≈ are worked out from the molar mass of the structure shown.

Key:
Assay type in all cases: functional
NCI-H460 = experiment: Cytotoxicity against human NCI-H460 cells
BXPC-3 = experiment: Cytotoxicity against human BxPC3 cells
MCF7 = experiment: Cytotoxicity against human MCF7 cells
KM-20L2 = experiment: Cytotoxicity against human KM20L2 cells
P388 = experiment: Cytotoxicity against mouse P388 cells
Candida albicans = experiment: Antimicrobial activity against Candida albicans by broth microdilution method
Procedure, shortened: (§1)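 Yeast strains: Candida albicans ATCC 90028 and Cryptococcus neoformans ATCC 90112. Tested by broth microdilution following the NCCLS reference broth dilution method for yeasts. The MIC was read as the lowest compound concentration giving no visible growth (optically clear wells).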

DU-145 = experiment: Cytotoxicity against human DU145 cells
SF-268 = experiment: Cytotoxicity against human SF268 cells
Cryptococcus neoformans = experiment: Antimicrobial activity against Cryptococcus neoformans by broth microdilution method; procedure, shortened: as §1

Row | MIC (Candida albicans) [µg/mL] | MIC (Cryptococcus neoformans) [µg/mL] | SMILES | GI50 (NCI-H460) [µg/mL] | GI50 (BXPC-3) [µg/mL] | GI50 (MCF7) [µg/mL] | GI50 (KM-20L2) [µg/mL] | GI50 (P388) [µg/mL] | GI50 (DU-145) [µg/mL] | GI50 (SF-268) [µg/mL]
1 | 8 (≈ 26.3 µM) | 2 (≈ 6.57 µM) | CO[C@H]1OC(=O)C=C2C1=C[C@H]1OC(=O)[C@@]3(C)CCC[C@@]2(C)[C@@H]13 | 0.24 (≈ 0.789 µM) | 0.36 (≈ 1.18 µM) | 0.33 (≈ 1.08 µM) | 0.21 (≈ 0.69 µM) | 4.1 (≈ 13.5 µM) | 0.14 (≈ 0.46 µM) | 0.24 (≈ 0.789 µM)
2 | > 64 | 64 (≈ 220 µM) | C[C@@]12CCC[C@]3(C)C4=CC(=O)O[C@@H](O)C4=C[C@@H](OC1=O)[C@@H]23 [YUKONIN] | 4.1 (≈ 14.1 µM) | 5.6 (≈ 19.3 µM) | 4 (≈ 13.8 µM) | 3.6 (≈ 12.4 µM) | > 10 | 2.9 (≈ 9.99 µM) | 2.9 (≈ 9.99 µM)
3 | 64 (≈ 233 µM) | 16 (≈ 58.3 µM) | C[C@@]12CCC[C@]3(C)C4=CC(=O)OCC4=C[C@@H](OC1=O)[C@@H]23 | 0.48 (≈ 1.75 µM) | 1.8 (≈ 6.56 µM) | 0.69 (≈ 2.52 µM) | 0.45 (≈ 1.64 µM) | 0.31 (≈ 1.13 µM) | 0.34 (≈ 1.24 µM) | 0.57 (≈ 2.08 µM)
